# Compound activity from PubChem BioAssay.
# HSV replic up: increases HSV replication in cells. HSV replication augmentation in cells, fold increase. maximum fold increase. 220,000 compounds, 0.005% hits. AID 1956; in the data active means maximum fold increase above about 1.5; tested in PC3 cells
# HKDC1 inh: blocks human hexokinase HKDC1 activity. Q2TB90. recombinant HKDC1, G6PDH/diaphorase resazurin coupled fluorescence. inhibition, % at 20 µM. 340,000 compounds, 0.16% hits. AID 493160;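 active means inhibition above about 35% when tested at 20 µM, limit read from the data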;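 further: plate controls were DMSO wells with enzyme for no effect and DMSO wells lacking enzyme for full effect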
# Target sequence (Q2TB90 whole entry, looked up): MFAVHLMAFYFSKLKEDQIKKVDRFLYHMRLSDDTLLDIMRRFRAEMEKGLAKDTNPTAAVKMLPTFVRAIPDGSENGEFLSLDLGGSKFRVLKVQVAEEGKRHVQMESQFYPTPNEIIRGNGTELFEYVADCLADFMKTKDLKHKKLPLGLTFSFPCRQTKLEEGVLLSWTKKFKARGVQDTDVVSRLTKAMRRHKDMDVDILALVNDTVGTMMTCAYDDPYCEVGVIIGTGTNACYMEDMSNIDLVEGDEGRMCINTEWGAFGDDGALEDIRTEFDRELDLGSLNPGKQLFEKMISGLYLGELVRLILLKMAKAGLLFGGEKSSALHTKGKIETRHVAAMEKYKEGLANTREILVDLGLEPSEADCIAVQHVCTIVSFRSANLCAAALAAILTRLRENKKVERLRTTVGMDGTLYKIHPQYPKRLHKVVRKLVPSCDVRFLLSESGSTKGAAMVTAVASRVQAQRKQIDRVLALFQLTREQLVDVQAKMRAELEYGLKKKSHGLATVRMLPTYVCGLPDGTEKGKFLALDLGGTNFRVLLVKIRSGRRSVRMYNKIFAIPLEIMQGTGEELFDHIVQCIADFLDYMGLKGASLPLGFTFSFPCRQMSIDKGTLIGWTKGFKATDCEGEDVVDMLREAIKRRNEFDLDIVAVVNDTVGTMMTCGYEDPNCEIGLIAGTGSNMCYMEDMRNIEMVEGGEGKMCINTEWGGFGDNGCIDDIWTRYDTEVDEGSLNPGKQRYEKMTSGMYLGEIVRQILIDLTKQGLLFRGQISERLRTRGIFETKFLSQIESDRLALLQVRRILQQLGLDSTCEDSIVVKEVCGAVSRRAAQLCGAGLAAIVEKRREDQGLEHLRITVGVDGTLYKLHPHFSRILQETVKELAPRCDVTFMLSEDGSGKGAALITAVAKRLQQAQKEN
#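 Material: recombinant HKDC1 hexokinase; Amount: HKDC1 at 5 µg/mL; Medium: Tris pH 8.0 buffer with MgCl2, Tween-20, BSA, BME; Schedule: 90 min reaction incubation at room temperature, dark; Technique: coupled resazurin fluorescence, excitation 525 nm, emission 613 nm.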
# Autophagy mod: alters autophagy in cells | MEF GFP-LC3 puncta imaging; test concentration mostly 10 µM | calls only at 10 µM (by protocol) | 190,000 compounds, 0.98% hits | AID 463193;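 active means percentage of spot-positive cells more than 3 SD above its plate mean, without a fluorescence outlier flag or 80% toxicity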;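 further: spot-positive cell cutoff set from DMSO-treated cells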
# Dynein transport: blocks dynein driven cargo transport along microtubules; 3617.4 mouse cells, GR-EGFP nuclear translocation imaging; test concentration mostly 20 µM; stimulated with dexamethasone, 1 µM; stronger effect = lower value; z-score, hits read low; 220,000 compounds, 0.47% hits; AID 1381;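 active means plate z-score of nuclear minus cytoplasmic receptor signal below a set negative limit, without overly bright fluorescence or cell loss, cut at about -3.5 in these data, passing the limit was not always enough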;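 further: z-score of nuclear minus cytoplasmic ring GR-EGFP intensity difference per well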
#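 medium = tetracycline-free induction medium containing charcoal-stripped FBS | probe or stimulus = dexamethasone, 1.0 µM final | timing = 48 h induction, then 1 h compound, then 30 min agonist, 37 °C | detection = automated 10x imaging of fixed Hoechst-stained cells | read-out basis = nuclear versus cytoplasmic GR-EGFP signal, averaged per well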
# Tb hexokinase: blocks Trypanosoma brucei hexokinase 1 activity; AID 1430; 220,000 compounds, 0.11% hits; inhibition, % at 10 µM; recombinant TbHK1, G6PDH-coupled NADH A340;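 active means inhibition of 50% or more in the single-dose primary screen; inactive means inhibition below 50%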
# PERK inh: human PERK inhibition, primary cell-based screen; Q9NZJ5; 220,000 compounds, 0.17% hits; inhibition, % at 5.6 µM; CHO PERK-DD fusion, SEAP luminescence translation reporter;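 active means inhibition above the mean inhibition of all tested compounds plus 3 SD, set separately per screening campaign, cut at about 2.9% in these data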;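 further: PERK kinase domain activated by AP20187 dimerizer at 100 nM; 0% = DMSO with dimerizer and 100% = rapamycin at 8.4 µM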
# * hit, by the source's call; i = inactive; · = not tested or not shown; + = active, no number; ! = not active in a repeat. This is a sample that favours compounds with a hit; in the whole collection about 1.2% have one here.
SMILES,HSV replic up,HKDC1 inh,Autophagy mod,Dynein transport,Tb hexokinase,PERK inh
O=C(Nc1nc2ccc([N+](=O)[O-])cc2s1)C1CCCO1 (configuration not stated),i,-6.2,+,0.293,-22.0,1.3
Cc1cccc(NC(=O)CCN2C(=O)c3ccccc3C2=O)n1,i,-5.3,+,0.365,21.6,0.6
COc1cc(/C=C2\SC(=O)N(CCNC(=O)c3sc4cc(F)ccc4c3Cl)C2=O)cc(OC)c1OC,i,0.6,+,-1.63,-26.0,0.6
COc1cc(N2CCCC2)c(OC)cc1/C=c1/sc2nc3ccccc3n2c1=O,·,·,+,-5.91,-15.0,1.9
CC1CCC(C(C)C)C(OC(=O)Cn2c(-c3ccc(Br)cc3)[n+](C)c3ccccc32)C1 (configuration not stated),i,-4.9,+!,0.654,29.0,0.1
CC(=O)Nc1ccc(S(=O)(=O)N(CC(=O)Nc2cc(C)on2)Cc2ccc(F)cc2)cc1,i,-0.6,·,0.0146,-10.7,-1.5
COc1ccc2nc(-n3c(C)ccc3C)sc2c1,i,-2.8,i,-0.985,0.2,0.4
COc1ccc(-c2ccc(/C=N/NC(=O)c3cccnc3)o2)c([N+](=O)[O-])c1,i,28.1,+,-2.38,-0.8,0.8
COc1cc(=O)[nH]c(SC(C)C(=O)Nc2cc(C)on2)n1 (configuration not stated),·,0.7,·,·,·,·
CC(C)OC(=O)c1sc2nc(-c3ccccc3)ccc2c1N,i,-1.5,i,0.873,-3.2,1.4
COc1ccc(/C=N/NC(=O)Cc2n[nH]c(=O)[nH]c2=O)cc1,i,-5.4,·,1.34,-8.7,3.0*
COc1ccc(OC)c(NC(=O)CSc2nc3ccccc3cc2Cc2ccccc2)c1,i,13.2,i,0.0739,-12.1,2.9*
COc1cccc(-c2nc(-c3ccc4c(c3)NC(=O)CO4)cs2)c1,i,-8.4,i,-1.15,-13.9,1.2
CC(=O)Nc1ccc(/C(C)=N/Nc2nc(Nc3ccccc3)nc(N3CCOCC3)n2)cc1,i,0.8,+,-0.929,-16.3,-1.5
COC(=O)C1=C(C)N(C)C(=S)NC1c1c(OC)ccc2ccccc12 (configuration not stated),i,-7.7,+,0.313,-10.3,0.7
CCOc1ccc2[nH]cc(-c3csc(N)n3)c2c1,·,5.8,·,·,·,·
COc1cc(/C=C2\NC(=O)NC2=O)cc(Br)c1OC,·,-0.4,·,·,·,·
CCN1CCN(S(=O)(=O)Cc2ccccc2Cl)CC1,·,-5.2,·,·,·,·
CCOC(=O)c1ccc(N=c2sc(C(=O)OC)cc(=O)n2-c2ccc(C(=O)OCC)cc2)cc1,i,12.2,i,-3.31,-8.6,0.3
Cc1ccc(/C=C2\C(=O)ON=C2c2ccccc2)o1,i,-5.2,i,0.758,-0.3,0.8
CCCC(C(=O)NCc1ccccc1)N(C(=O)Cn1nnc(-c2cccs2)n1)c1ccc2c(c1)OCCO2 (configuration not stated),i,1.1,+,-0.0576,-0.5,0.6
COc1ccc2oc(C(=O)c3ccccc3)c(NC(=O)CN3CCN(C)CC3)c2c1,·,-3.7,+,1.51,-40.0,-1.5
Cc1cc(C)c2ccc3c(C)c(C)nc3c2[nH]1,i,-2.0,+,-0.401,-11.2,0.2
CC(=O)Nc1c(O)nc(SCC(=O)Nc2nnc(CC(C)C)s2)[nH]c1=O,i,-11.1,+,1,-4.8,0.2
COc1ccc(NC(=O)CSc2nc3ccccc3cc2Cc2ccccc2)cc1,i,-3.7,i,1.09,1.1,0.1
SMILES,HSV replic up,HKDC1 inh,Autophagy mod,Dynein transport,Tb hexokinase,PERK inh
CC1CC(C)(C)CC2(C1)NC(=O)N(CC(=O)Nc1cc(C(F)(F)F)ccc1N1CCCCC1)C2=O (configuration not stated),·,-1.8,·,·,·,·
CCOc1cc(NC(=S)NCCCN2CCOCC2)c(OCC)cc1NC(=O)c1cccs1,i,-5.1,+,1.24,-5.4,-0.8
Clc1ccc(C2=C3CCCCn4c(-c5ccccc5)c[n+](c43)C2)cc1,i,1.3,+,-2.78,-20.3,-0.2
Nc1ccc(NC(=O)c2cccc(C(=O)Nc3ccc(N)cc3Cl)c2)c(Cl)c1,·,1.7,·,·,·,·
Cc1ccc(S(=O)(=O)CCC(=O)Nc2nnc(-c3cccs3)o2)cc1,·,-5.0,·,·,·,·
O=Cc1ccc(-c2ccc(Cl)cc2Cl)[nH]1,i,3.3,i,0.615,-33.5,4.2*
CC1=C/C(=C\c2ccc(Br)o2)C(=O)O1,i,2.5,i,0.0122,17.0,0.5
CCN(C(=O)CSc1nnc(Nc2ccccc2)s1)C1CCS(=O)(=O)C1 (configuration not stated),i,-7.5,+,0.232,-6.0,1.7
Cc1noc(C)c1S(=O)(=O)Nc1ccccc1Oc1ccccc1,i,-0.2,·,1.26,-10.8,-0.2
CC(=O)N1CCc2[nH]c3ccccc3c2C1,i,-5.5,i,-0.256,18.1,3.3*
[C-]#[N+][C@H](O[C@@H]1O[C@H](CO)[C@@H](O)[C@H](O)[C@H]1O)c1ccccc1,i,5.5,·,·,·,·
O=C(NCc1cccnc1)C1CC(c2ccc(Cl)c(Cl)c2)=NO1 (configuration not stated),·,-4.8,·,·,·,·
O=S1(=O)N=C(Oc2ccccc2)c2ccccc21,i,-4.9,i,-0.0665,4.4,2.9*
COc1cccc(-c2nnc3sc(-c4ccccc4)nn23)c1,i,0.7,i,0.0541,-10.4,0.3
Cc1ccc(NC(=S)N/N=C/c2c(C)[nH]c3ccccc23)cc1,i,-11.2,+,-1.12,-37.1,0.6
CC(C)N(Cc1ccccc1)C(=O)COC(=O)c1cnc(Cl)c(Cl)c1,·,-4.1,·,·,·,·
CCC(=O)Nc1sc(Cc2ccccc2)c(C)c1C(N)=O,i,-10.1,i,1.58,-0.2,-0.2
CCOC(=O)c1sc(NC(=O)C2CC2)nc1C,i,3.2,i,-0.904,1.7,0.6
C=CCNc1sc(C(=O)c2ccc(Br)s2)c(N)c1C#N,i,3.0,+,-0.364,-20.4,-0.1
CC(NC(=O)CNC(=O)c1cccc(Cl)c1)c1ccccc1 (configuration not stated),·,0.1,·,·,·,·
O=C(NCc1ccccc1)C(c1ccc(F)cc1)N(Cc1ccc2c(c1)OCO2)C(=O)Cn1nnc(-c2cccs2)n1 (configuration not stated),i,-5.0,i,-0.424,7.6,0.7
